Source: PubChem
mIAP block = inhibitors of mouse IAP, primary screen, biochemical, luminescence, uHTS; intestinal alkaline phosphatase [Mus musculus]; 330,000 compounds, 0.2% hits; purified mouse IAP, CDP-Star luminescence, 30 min; inhibition, % at 10 µM;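 active = inhibition of at least 40% at 10 µM in the primary screen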;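 also: plate controls were DMSO with enzyme for no effect and no enzyme wells for full effect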
hIAP act = human IAP activators, primary screen, biochemical, luminescence, uHTS. AID 2524, 2010. 330,000 compounds, 0.16% hits. activation factor at 10 µM. Intestinal-type alkaline phosphatase (Homo sapiens), P09923. purified human IAP, CDP-Star luminescence, 30 min; hits give high values; 1 = vehicle-only enzyme, 0 = enzyme-free background;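 active = activation factor of the enzyme at least 2-fold when tested at 20 µM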
Target sequence (P09923 whole entry, looked up): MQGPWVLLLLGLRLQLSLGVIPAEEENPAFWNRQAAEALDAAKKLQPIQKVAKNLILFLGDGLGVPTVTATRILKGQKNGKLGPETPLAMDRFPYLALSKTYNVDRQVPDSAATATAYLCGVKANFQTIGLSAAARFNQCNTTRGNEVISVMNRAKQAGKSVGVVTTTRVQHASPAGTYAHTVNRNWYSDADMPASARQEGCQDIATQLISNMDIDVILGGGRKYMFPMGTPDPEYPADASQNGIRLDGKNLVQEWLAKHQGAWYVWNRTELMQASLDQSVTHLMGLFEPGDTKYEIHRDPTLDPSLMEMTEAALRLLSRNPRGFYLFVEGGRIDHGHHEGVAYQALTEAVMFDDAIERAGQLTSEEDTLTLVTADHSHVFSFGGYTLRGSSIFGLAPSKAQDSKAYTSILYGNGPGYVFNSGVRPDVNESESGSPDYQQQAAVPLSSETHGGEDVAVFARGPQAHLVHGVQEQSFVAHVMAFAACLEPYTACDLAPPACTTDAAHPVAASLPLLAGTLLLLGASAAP
bIAP activator = bovine intestinal alkaline phosphatase activators, primary screen, biochemical, bovine IAP, CDP-star luminescence. activation factor at 20 µM. 200,000 compounds, 0.17% hits. alkaline phosphatase, intestinal [Bos taurus]. purified bovine IAP, 30 min; hits give high values; fold of DMSO-control signal, blank-subtracted. AID 1016, 2008;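 active = activation factor of 2 or more at 20 µM, a signal rise over negative controls twice the positive control's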
bIAP inh = bovine intestinal alkaline phosphatase inhibitors, primary screen, selectivity assay for TNAP inhibitor project, biochemical, bovine IAP, CDP-star luminescence; alkaline phosphatase, intestinal [Bos taurus]; 190,000 tested, under 10 active; inhibition, % at 20 µM; AID 1019, 2008; purified bovine IAP, 30 min;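 active = over 50% inhibition of intestinal alkaline phosphatase at 20 µM in the single-dose screen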
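Assay system: bovine IAP enzyme; medium: DEA buffer 100 mM, pH 9.8, with MgCl2 1.0 mM, ZnCl2 0.02 mM; doses: 20 µM single dose; incubation: enzyme reaction for 30 min at room temperature; detection: CDP-star luminescence signal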
mIAP act = activators of mouse IAP, primary screen, biochemical, luminescence, uHTS. muIAP, CDP-Star luminescence, 30 min; hits give high values; 1 = vehicle-only enzyme signal, 0 = enzyme-free wells. activation factor at 10 µM. 330,000 compounds, 0.24% hits. AID 2805, 2010;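 active = activation factor of at least 2 at 20 µM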
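System: mouse IAP enzyme. Reagent: CDP-Star chemiluminescent phosphatase substrate. Benchmarks: DMSO wells, no-enzyme wells. Times: 30 min enzyme-substrate-compound incubation at room temperature. Detection: luminescence from enzymatic CDP-Star hydrolysis. Doses: test compounds delivered from DMSO solution.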
hIAP block = human IAP inhibitors, primary screen, biochemical, luminescence, uHTS; Intestinal-type alkaline phosphatase (Homo sapiens), P09923; purified IAP, CDP-Star luminescence, 30 min; inhibition, % at 10 µM; 330,000 compounds, 0.12% hits; AID 2544, 2010;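 active = inhibition reaching a set limit with compound at 10 µM in the primary screen, cut at about 35% in these data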;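 also: plate controls were DMSO wells with enzyme for no effect and no-enzyme buffer wells for full effect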
* hit, by the source's call; · = not tested or not shown. Rows were chosen to be rich in hits. Some 0.77% of all compounds tested hit in one or more screens of this group.

SMILES	mIAP block	hIAP act	bIAP activator	bIAP inh	mIAP act	hIAP block
Cc1c(CCOC(=O)C23CC4CC(CC(C)(C4)C2)C3)sc[n+]1Cc1ccccc1	43*	0.95	0.6	36	0.57	5
O=C(NCc1ccc(F)cc1)C1CCN(S(=O)(=O)c2ccc3c(c2)OCCCO3)CC1	-14	1	0.7	29	1.1	0
COc1ccc(-n2ncc(C(=O)NC3CC3)c2C2CCN(C(=O)OC(C)(C)C)CC2)cc1	5	1	·	·	0.95	-2
CCn1c2ccccc2c2cc(NC(=O)C3CCN(S(=O)(=O)c4cccs4)CC3)ccc21	-196	1.1	1.3	-33	3*	-14
O=S(=O)(c1ccc(NC(=S)Nc2ccccc2)cc1)N1CCOCC1	-1	1.1	1	2	1	-6
C[C@@H](NC(=O)c1nc[nH]c1C(=O)N[C@H](C)c1ccccc1)c1ccccc1	2	1.2	·	·	0.98	-20
S=C(Nc1ccc(Oc2ccccc2)cc1)NC1CCCC1	-172	0.98	1	1	2.7*	2
COCc1cc(=O)c2ccccc2o1	2	0.92	·	·	0.98	8
COC(=O)c1cc(NC(=O)Nc2ccccc2)ccc1Cl	-150	1	0.6	44	2.5*	-3
COc1ccc(C(CC(=O)Nc2cc(OC)cc(OC)c2)n2cccc2)cc1 (stereo unspecified)	-122	1.2	0.9	10	2.2*	-20
COc1ccc(C)cc1NC(=O)CCS(=O)(=O)c1cc2c(cc1Cl)NC(=O)CO2	-4	0.83	·	·	1	17
O=C(NCc1ccccc1)NCC12CC3CC(CC(C3)C1)C2	-111	1.2	1	-1	2.1*	-21
c1ccc2[nH]c(CCCCc3nc4ccccc4[nH]3)nc2c1	-6	1.4	·	·	1.1	-43
CC(=O)OCCCNc1cc(SCc2ccco2)c2nonc2c1[N+](=O)[O-]	50*	1	0.9	15	0.5	-4
CC(C)n1c(C(O)c2ccc3c(c2)OCO3)nc2ccccc21 (stereo unspecified)	0	0.88	2.6*	-165	1	12
CC(C)N1C(=S)SC(C)(C)C1NO (stereo unspecified)	-2	0.91	2.1*	-112	1	9
CCOC(=O)CN(c1ccccc1C)S(=O)(=O)c1ccc(Cl)cc1	1	0.81	·	·	0.99	19
O=C(NCCc1ccc(Cl)cc1)Nc1cccc(Cl)c1	-190	1.2	0.9	7	2.9*	-21
COc1ccc(S(=O)(=O)N2CCC(C(=O)Nc3cccc(Cl)c3)CC2)cc1OC	-176	1.1	1	1	2.8*	-11
CN(Cc1cccs1)C(=O)COc1cccc2c1OC(C)(C)C2	6	1.2	·	·	0.94	-15
CC1=NN(c2ccccc2)C(=O)/C1=C\C=C1/N(C)c2ccccc2C1(C)C	36	0.67	1.1	-7	0.64	33
O=S(=O)(c1ccc(NC(=S)NCCC(c2ccccc2)c2ccccc2)cc1)N1CCOCC1	-107	0.93	0.9	6	2.1*	7
O=c1oc(-c2cccs2)nc2sc3c(c12)CCC3	0	1.2	1	3	1	-16
CCOC(=O)N1CCC(NC(=O)c2ccc3c(c2)N(Cc2ccccc2)CCS3)CC1	-27	0.96	2.5*	-152	1.3	4
CCCc1ccc2oc(C(=O)N3CCN(C4CCS(=O)(=O)C4)CC3)c(C)c2c1 (stereo unspecified)	0	1.1	·	·	1	-10
SMILES	mIAP block	hIAP act	bIAP activator	bIAP inh	mIAP act	hIAP block
CC1=C(C(=O)OCc2ccccc2)C(c2ccc(N(C)C)cc2)NC(=O)N1 (stereo unspecified)	3	0.8	2.8*	-184	0.97	20
Cc1ccc(NC(=O)C2CCC(=O)N2)cc1C (stereo unspecified)	-3	1.1	0.9	9	1	-9
CCOC(=O)CSc1nnc(Cc2ccccc2)n1-c1ccc(C)cc1	18	1.1	0.8	20	0.82	-13
Cc1ccc(C(=O)N2CCN(S(=O)(=O)c3cc(Br)ccc3Br)CC2)o1	-4	1	·	·	1	-2
CCc1nn(C(C)C(=O)N(C)Cc2ccccc2)c(=O)c2cc3occc3n12 (stereo unspecified)	-2	1.1	·	·	1	-11
Cc1nn(-c2ccccc2)c(C)c1NC(=O)COc1cc(F)ccc1[N+](=O)[O-]	-9	1	·	·	1.1	-4
CCN(CC)c1nc(OCCNC(=O)Nc2ccccc2)nc(N(CC)CC)n1	-148	1.1	1.4	-42	2.5*	-11
COC(=O)c1cccc(NC(=O)Nc2ccc(Cl)cc2)c1	-123	1	·	·	2.2*	0
Cc1ccc(C)c(C(C)NC(=S)NCc2ccc(F)cc2)c1 (stereo unspecified)	-117	0.92	·	·	2.2*	8
CCn1c(C(O)c2ccc3c(c2)OCO3)nc2ccccc21 (stereo unspecified)	-2	0.91	2.5*	-154	1	9
CC(C)N(Cc1nc2ccccc2[nH]1)C(C)C	-1	0.91	1	3	1	9
COc1ccc(N=c2scc(-c3ccc(S(=O)(=O)N4CCOCC4)cc3)n2CCCO)cc1	·	·	0.9	7	·	·
Cc1ccc(S(=O)(=O)Nc2ccc(NC(=O)Nc3cccc(C(F)(F)F)c3)cc2)cc1	-161	1.1	0.9	13	2.6*	-9
CCOC(=O)C1=CC[C@H]2c3c(c4ccccc4n3C)C(=O)C1N2C	10	0.91	·	·	0.9	9
COc1ccc(NC(=O)CN(c2cc(C)cc(C)c2)S(=O)(=O)c2c(C)noc2C)cc1	-66	0.93	1	5	1.7	7
CCOC(=O)c1ccccc1NC(=O)COC(=O)CCC1CCCC1	16	0.88	·	·	0.84	12
CCC(C)N1CCN(S(=O)(=O)Cc2ccccc2)CC1 (stereo unspecified)	1	1	·	·	0.99	-4
COc1ccc2c(c1)c(=O)cc(C)n2CC(=O)NCc1ccco1	-1	1.1	5.3*	-430	1	-9
O=C(NNC(=O)c1cc2ccccc2cc1O)Nc1ccc(Br)cc1	11	1.1	·	·	0.89	-14
S=C(NCc1ccccc1)Nc1cccc(Cl)c1	-127	1.1	0.9	8	2.3*	-8
